Assay outcomes (PubChem)
Most compounds without a hit are left out; they make up all but 4.8% or so of the library.
pPAFAH inh = pPAFAH enzyme inhibitors, primary screen, biochemical, fluorescence polarization, human. inhibition, % at 3.39 µM. Platelet-activating factor acetylhydrolase (Homo sapiens), Q13093. AID 463082, 2010. 1.5% of 330,000 active. recombinant pPAFAH, FP-rhodamine probe fluorescence polarization;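 active = inhibition above the mean inhibition across the screen plus 3 SD, cut at about 25% in these data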;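 also: inhibitors block binding of the rhodamine activity-based probe so polarization drops; 0% = enzyme with DMSO and 100% = wells lacking pPAFAH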
Target sequence (Q13093 whole entry, looked up): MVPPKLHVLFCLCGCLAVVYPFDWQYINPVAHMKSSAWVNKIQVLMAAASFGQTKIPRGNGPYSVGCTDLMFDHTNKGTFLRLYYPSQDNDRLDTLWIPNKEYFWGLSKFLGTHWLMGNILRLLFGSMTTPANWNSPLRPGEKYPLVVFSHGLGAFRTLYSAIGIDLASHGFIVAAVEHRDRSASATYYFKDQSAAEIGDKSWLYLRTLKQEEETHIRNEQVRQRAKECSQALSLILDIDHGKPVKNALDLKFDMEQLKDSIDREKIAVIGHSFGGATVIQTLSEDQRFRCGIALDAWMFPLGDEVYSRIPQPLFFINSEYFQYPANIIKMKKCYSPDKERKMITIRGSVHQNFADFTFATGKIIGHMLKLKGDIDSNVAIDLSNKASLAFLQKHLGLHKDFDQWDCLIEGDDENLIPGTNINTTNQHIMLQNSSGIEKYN
PAFAH1B2 inh = PAFAH1B2 enzyme inhibitors, primary screen, biochemical, fluorescence polarization, human | Platelet-activating factor acetylhydrolase IB subunit alpha2 (Homo sapiens), P68402 | recombinant PAFAH1B2, FP-rhodamine activity probe | inhibition, % at 3.39 µM | 1.2% of 340,000 active;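 active = inhibition above the mean of all tested compounds plus 3 SD, cut at about 24% in these data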;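 also: 0% = enzyme with DMSO and 100% = wells lacking PAFAH1B2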
PAFAH1B3 inh = PAFAH1B3 enzyme inhibitors, primary screen, biochemical, fluorescence polarization, human; recombinant PAFAH1B3, FP-rhodamine probe; 0.28% of 340,000 active; Platelet-activating factor acetylhydrolase IB subunit alpha1 (Homo sapiens), Q15102; AID 492972, 2010; inhibition, % at 3.39 µM;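 active = inhibition above the screen-wide average of all tested compounds plus 3 SD, cut at about 25% in these data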;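 also: 0% = enzyme with DMSO only and 100% = wells lacking PAFAH1B3 protein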
Target sequence (Q15102 whole entry, looked up): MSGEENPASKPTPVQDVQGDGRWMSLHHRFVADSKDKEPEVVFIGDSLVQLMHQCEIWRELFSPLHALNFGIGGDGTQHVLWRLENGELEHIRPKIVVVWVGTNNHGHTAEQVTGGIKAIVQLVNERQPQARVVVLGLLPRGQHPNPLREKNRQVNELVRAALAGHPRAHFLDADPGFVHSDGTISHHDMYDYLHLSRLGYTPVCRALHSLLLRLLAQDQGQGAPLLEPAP
NR3A LBD binder = binders of NR3A ligand-binding domain, primary screen, biophysical, differential scanning fluorimetry, uHTS; AID 1259313, 2017; Glutamate receptor ionotropic, NMDA 3A (GRIN3A) ligand-binding domain; 2.5% of 340,000 active; NR3A LBD differential scanning fluorimetry, Tm shift; 0% = protein alone, 100% = glycine-bound protein; Tm shift relative to glycine control, % at 25 µM;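 active = melting temperature shift of at least 10% of the positive control shift, at one fixed dose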
UCH37 DUB inh = inhibitors of human UCH37 deubiquitinase, primary screen, biochemical, Ub-AMC cleavage, fluorescence | 0.33% of 330,000 active | inhibition, % (no concentration beside the values) | purified proteasome/UCH37 | Ubiquitin carboxyl-terminal hydrolase isozyme L5 (Homo sapiens), Q9Y5K5;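 active = mean inhibition over replicate wells above about 20%, limit read from the data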;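 also: 0% = compound-free wells with enzyme and 100% = wells lacking proteasome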
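Reagent: Ub-AMC substrate; assay system: Proteasome-associated human UCH37 deubiquitinase; controls: no-proteasome and no-compound wells; read-out: % inhibition of Ub-AMC cleavage fluorescence; timing: 30 min preincubation with enzyme, 25 min cleavage at room temperature; signal: AMC fluorescence from Ub-AMC cleavage, excitation 355 nm, emission 460 nm; buffer or medium: Tris-HCl pH 7.4 plus ovalbumin, ATP-MgCl2, DTT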
PAFAH2 FP inh = PAFAH2 enzyme inhibitors, primary screen, biochemical, fluorescence polarization, human; recombinant PAFAH2, FP-rhodamine activity probe; 0.99% of 340,000 active; Platelet-activating factor acetylhydrolase 2, cytoplasmic (Homo sapiens), Q99487; AID 492956, 2010; inhibition, % at 3.39 µM;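 active = inhibition above the mean over all tested compounds plus 3 SD, cut at about 30% in these data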;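 also: inhibitors block probe labeling of enzyme so polarization drops; 0% = enzyme with DMSO and 100% = wells lacking PAFAH2 protein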
PAFAH2 FP conf = PAFAH2 enzyme inhibitors, confirmation, biochemical, fluorescence polarization, human | shares compounds with PAFAH2 FP inh | recombinant PAFAH2, FP-rhodamine activity probe | inhibition, % at 3.39 µM | 65% of 2,300 active | AID 493030, 2011;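 active = mean inhibition over three repeats above a set limit taken from the earlier primary screen, cut at about 30% in these data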;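 also: inhibitor blocks binding of rhodamine activity probe so polarization falls; 0% = enzyme with DMSO and 100% = wells lacking PAFAH2 protein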
An asterisk follows results filed as active.

How did COc1ccccc1[C@H]1C(c2ccccc2)=NN(c2ccccc2)[C@@H]1CO do in these assays?
pPAFAH inh: 8; PAFAH1B2 inh: 0; PAFAH1B3 inh: 11; NR3A LBD binder: 2; UCH37 DUB inh: inactive; PAFAH2 FP inh: 3

How did O=C1CCCCCC1=NNc1ccc(OCc2ccccc2)cc1 do in these assays?
UCH37 DUB inh: 3

Results for COc1ccc(C(C#N)=C2C=CC(=NO)C=C2)cc1 ?
pPAFAH inh: -3; PAFAH1B2 inh: 14; PAFAH1B3 inh: 6; NR3A LBD binder: 1; UCH37 DUB inh: 3; PAFAH2 FP inh: 10

Results for Cc1ccc(CO/N=C/c2c(O)cc(C)oc2=O)cc1 ?
pPAFAH inh: -1; PAFAH1B2 inh: 22; PAFAH1B3 inh: 4; NR3A LBD binder: -1; PAFAH2 FP inh: 37*; PAFAH2 FP conf: 12

Results for Cc1ccc(C(=O)OCC(=O)Nc2ccc(C(N)=O)cc2)s1 ?
pPAFAH inh: -1; PAFAH1B2 inh: 6; PAFAH1B3 inh: 5; NR3A LBD binder: 1; UCH37 DUB inh: 6; PAFAH2 FP inh: 4

Results for COc1ccc(-n2cc(-c3ccccc3)c3c(N4CCOCC4)ncnc32)cc1 ?
pPAFAH inh: 17; PAFAH1B2 inh: 3; PAFAH1B3 inh: 12; NR3A LBD binder: 0; UCH37 DUB inh: -10; PAFAH2 FP inh: 5

What do the screens show for `COc1cc(NC(=O)c2ccc3c(SCC(=O)O)c4c(nc3c2)CCCC4)cc(OC)c1OC`?
pPAFAH inh: 4; PAFAH1B2 inh: 3; PAFAH1B3 inh: -5; NR3A LBD binder: -3; UCH37 DUB inh: 7; PAFAH2 FP inh: 1

How did COc1cc(/C=C/C(=O)OCC(=O)Nc2cc(S(=O)(=O)N3CCCC3)ccc2Cl)cc(OC)c1OC do in these assays?
pPAFAH inh: 8; PAFAH1B2 inh: 0; PAFAH1B3 inh: 6; NR3A LBD binder: -2; UCH37 DUB inh: -7; PAFAH2 FP inh: 31*; PAFAH2 FP conf: 26

How did COc1ccc(C(=O)OCC(=O)Nc2ccc3c(c2)OCCO3)c(OC)c1 do in these assays?
pPAFAH inh: 1; PAFAH1B2 inh: 4; PAFAH1B3 inh: 3; NR3A LBD binder: 3; UCH37 DUB inh: 4; PAFAH2 FP inh: 55*; PAFAH2 FP conf: 50*

How did CC1=NN(c2ccccc2)C(=O)/C1=C\c1ccc(Br)s1 do in these assays?
pPAFAH inh: 4; PAFAH1B2 inh: 6; PAFAH1B3 inh: 13; NR3A LBD binder: -3; UCH37 DUB inh: 5; PAFAH2 FP inh: 33*; PAFAH2 FP conf: 11

How did O=C(N/N=C/c1cccc(Cl)c1)C(c1ccncc1)N1CCOCC1 (centres undefined) do in these assays?
pPAFAH inh: 7; PAFAH1B2 inh: 3; PAFAH1B3 inh: 2; NR3A LBD binder: 0; PAFAH2 FP inh: 50*; PAFAH2 FP conf: 41*

What do the screens show for `COc1cc(/C=C/C(=O)OCC(=O)Nc2ccc(C)c(S(=O)(=O)N3CCCCC3)c2)ccc1O`?
pPAFAH inh: 11; PAFAH1B2 inh: 2; PAFAH1B3 inh: 5; NR3A LBD binder: 5; UCH37 DUB inh: -14; PAFAH2 FP inh: 67*; PAFAH2 FP conf: 73*

Results for O=C(COC(=O)C1=COCCO1)Nc1ccc(F)cc1 ?
pPAFAH inh: 7; PAFAH1B2 inh: 2; PAFAH1B3 inh: 5; NR3A LBD binder: 0; UCH37 DUB inh: -1; PAFAH2 FP inh: 69*; PAFAH2 FP conf: 59*

How did Cc1ccc(NC(=O)COc2ccc(-n3cnnn3)cc2)cc1C do in these assays?
pPAFAH inh: 1; PAFAH1B2 inh: -1; PAFAH1B3 inh: 6; NR3A LBD binder: 0; UCH37 DUB inh: 4; PAFAH2 FP inh: 2

How did O=C(COC(=O)c1n[nH]c2ccccc12)Nc1ccccc1F do in these assays?
pPAFAH inh: -11; PAFAH1B2 inh: 4; PAFAH1B3 inh: -5; NR3A LBD binder: 1; UCH37 DUB inh: 0; PAFAH2 FP inh: 44*; PAFAH2 FP conf: 43*

How did COc1ccc(C(C)=NNc2ccc(C(=O)O)cc2)c(OC)c1 do in these assays?
UCH37 DUB inh: 5

Results for O=C(COC(=O)c1ccc(O)cc1)Nc1ncc(Cl)cc1Cl ?
pPAFAH inh: 8; PAFAH1B2 inh: 2; PAFAH1B3 inh: -1; NR3A LBD binder: 0; UCH37 DUB inh: 3; PAFAH2 FP inh: 38*; PAFAH2 FP conf: 29

What do the screens show for `O=c1nccc(NN=Cc2ccccc2O)[nH]1`?
UCH37 DUB inh: 5

What do the screens show for `CCN(CC)c1ccc(C=NN2CCOCC2)cc1`?
UCH37 DUB inh: 11

What do the screens show for `Cn1ccc(C(=O)OCC(=O)Nc2ccccc2Cl)n1`?
PAFAH1B2 inh: 5; PAFAH1B3 inh: 2; NR3A LBD binder: 0; UCH37 DUB inh: 6; PAFAH2 FP inh: 39*; PAFAH2 FP conf: 28

Results for COc1cccc(C(=O)OCn2nnc3ccccc3c2=O)c1OC ?
pPAFAH inh: 9; PAFAH1B2 inh: 0; PAFAH1B3 inh: -3; NR3A LBD binder: -3; UCH37 DUB inh: 3; PAFAH2 FP inh: 50*; PAFAH2 FP conf: 45*

How did O=c1oc2ccccc2c(Nc2ccc3ccccc3c2)c1[N+](=O)[O-] do in these assays?
pPAFAH inh: 18; PAFAH1B2 inh: 7; PAFAH1B3 inh: 3; NR3A LBD binder: 2; UCH37 DUB inh: 0; PAFAH2 FP inh: 34*; PAFAH2 FP conf: 28

How did CC(=NOCc1ccc(Br)cc1)c1ccccn1 do in these assays?
UCH37 DUB inh: 0

Results for CNS(=O)(=O)c1cccc(C(=O)OCC(=O)NC2CCCC2)c1 ?
pPAFAH inh: 6; PAFAH1B2 inh: -3; PAFAH1B3 inh: 8; NR3A LBD binder: 1; UCH37 DUB inh: -2; PAFAH2 FP inh: 46*; PAFAH2 FP conf: 28

Results for Cc1nn(-c2ccccc2)c(C)c1C(=O)OCC(=O)Nc1ccc2c(c1)OCO2 ?
pPAFAH inh: 6; PAFAH1B2 inh: -1; PAFAH1B3 inh: 7; NR3A LBD binder: -3; UCH37 DUB inh: 4; PAFAH2 FP inh: 35*; PAFAH2 FP conf: 30*
